In ChEMBL document CHEMBL4229433, “The synthesis and evaluation of phenoxyacylhydroxamic acids as potential agents for Helicobacter pylori infections” (Bioorg Med Chem, 2018):

Columns and labels:
[1] = target: T1, Urease subunit alpha/Urease subunit beta (Helicobacter pylori (strain ATCC 700392 / 26695) (Campylobacterpylori), UniProt P69996); assay: Inhibition of Helicobacter pylori ATCC 43504 urease assessed as reduction in ammonia production using urea as substrate preincubated for 1.5 hrs under cell free condition by indophenol method; type: protein-complex assay, Helicobacter pylori NCTC 11637 = CCUG 17874 = ATCC 43504
T1 sequence (P69996 whole entry): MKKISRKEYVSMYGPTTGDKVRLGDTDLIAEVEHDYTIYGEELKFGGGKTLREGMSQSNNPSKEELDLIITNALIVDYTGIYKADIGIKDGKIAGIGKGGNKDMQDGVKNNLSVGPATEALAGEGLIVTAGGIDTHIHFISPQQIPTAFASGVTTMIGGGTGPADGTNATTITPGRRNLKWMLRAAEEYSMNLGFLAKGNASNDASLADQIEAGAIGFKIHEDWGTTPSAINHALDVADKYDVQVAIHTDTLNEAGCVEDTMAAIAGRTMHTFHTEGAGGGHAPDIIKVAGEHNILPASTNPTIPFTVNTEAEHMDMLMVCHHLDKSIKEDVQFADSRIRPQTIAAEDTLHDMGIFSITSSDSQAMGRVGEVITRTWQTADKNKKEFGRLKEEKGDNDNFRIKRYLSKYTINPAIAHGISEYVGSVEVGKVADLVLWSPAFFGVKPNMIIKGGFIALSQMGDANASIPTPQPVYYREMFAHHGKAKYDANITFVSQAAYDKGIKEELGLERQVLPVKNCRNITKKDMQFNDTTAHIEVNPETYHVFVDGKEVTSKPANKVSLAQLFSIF
T1 sequence (P14916 whole entry, further chain): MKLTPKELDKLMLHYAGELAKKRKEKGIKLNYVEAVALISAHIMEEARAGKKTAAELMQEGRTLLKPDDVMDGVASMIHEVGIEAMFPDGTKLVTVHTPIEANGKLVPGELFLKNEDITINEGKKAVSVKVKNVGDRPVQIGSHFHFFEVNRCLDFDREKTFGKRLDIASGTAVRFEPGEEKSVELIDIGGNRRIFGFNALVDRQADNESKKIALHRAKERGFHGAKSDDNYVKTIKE
In short: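 Crude urease from H. pylori ATCC 43504 grown 24 h at 37 °C, micro-aerobic, in Brucella broth with 10% sheep blood. Cells were PBS-washed, frozen at −80 °C, sonicated with protease inhibitors, centrifuged, desalted on G-25 and kept in 50% glycerol at 4 °C. Enzyme (10U) was preincubated with compound 1.5 h at room temperature. Ammonia was read by the indophenol method.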

[2] = target: T1, Urease subunit alpha/Urease subunit beta; assay: Mixed-type inhibition of Helicobacter pylori ATCC 43504 urease assessed as enzyme-substrate-inhibitor complex using urea as substrate preincubated for 1.5 hrs; type: protein-complex assay, Helicobacter pylori NCTC 11637 = CCUG 17874 = ATCC 43504
In short: (§1)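 Ammonia production rate measured by the indophenol method over a urea concentration gradient at each fixed inhibitor concentration. Inhibition type was assigned by nonlinear fitting to the general kinetic equation. Ki and Ki' were taken as the X-axis intercepts of linear fits of the fitted parameters against inhibitor concentration.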

[3] = target: T2, Urease subunit alpha/Urease subunit beta (Helicobacter pylori (strain ATCC 700392 / 26695) (Campylobacterpylori)) (UniProt P69996+P14916); assay: Ratio of IC50 for inhibition of urease in Helicobacter pylori ATCC 43504 intact cells to IC50 for inhibition of Helicobacter pylori ATCC 43504 urease under cell free condition; settings: Helicobacter pylori NCTC 11637 = CCUG 17874 = ATCC 43504
T2 sequence (P14916 whole entry, looked up): as the sequence (P14916 whole entry, further chain) above
T2 sequence (P69996 whole entry, looked up): as the sequence (P69996 whole entry) above

[4] = target: T1, Urease subunit alpha/Urease subunit beta; assay: Mixed-type inhibition of Helicobacter pylori ATCC 43504 urease assessed as enzyme-inhibitor complex using urea as substrate preincubated for 1.5 hrs; type: protein-complex assay, Helicobacter pylori NCTC 11637 = CCUG 17874 = ATCC 43504; in short: as §1
[5] = target: T2, Urease subunit alpha/Urease subunit beta (Helicobacter pylori (strain ATCC 700392 / 26695) (Campylobacterpylori)); assay: (§2) Inhibition of urease in Helicobacter pylori ATCC 43504 assessed as reduction in ammonia production using urea as substrate preincubated for 1.5 hrs by indophenol method; type: protein-complex assay; settings: Helicobacter pylori NCTC 11637 = CCUG 17874 = ATCC 43504
In short: (§3)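 Crude urease from sonicated H. pylori cells (grown 24 h, 37 °C, microaerobic, Brucella broth + 10% sheep blood), PBS-washed, frozen at –80 °C, desalted on Sephadex G-25, stored in 50% glycerol at 4 °C; 10U enzyme preincubated with compound 1.5 h at room temperature; ammonia measured by Weatherburn indophenol method.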

[6] = target: T1, Urease subunit alpha/Urease subunit beta; assay: as §2; type: protein-complex assay, Helicobacter pylori NCTC 11637 = CCUG 17874 = ATCC 43504; in short: as §3
[7] = target: T2, Urease subunit alpha/Urease subunit beta (Helicobacter pylori (strain ATCC 700392 / 26695) (Campylobacterpylori)); assay: Potency index, ratio of acetohydroxamic acid IC50 to compound IC50 for inhibition of urease in Helicobacter pylori ATCC 43504; type: protein-complex assay; settings: Helicobacter pylori NCTC 11637 = CCUG 17874 = ATCC 43504
[8] = target: T2, Urease subunit alpha/Urease subunit beta (Helicobacter pylori (strain ATCC 700392 / 26695) (Campylobacterpylori)); assay: Potency index, ratio of acetohydroxamic acid IC50 to compound IC50 for inhibition of Helicobacter pylori ATCC 43504 urease; type: protein-complex assay; settings: Helicobacter pylori NCTC 11637 = CCUG 17874 = ATCC 43504

| Structure (SMILES) | IC50 [1] [µM] | also measured |
| --- | --- | --- |
| Cc1cccc(OCC(=O)NO)c1 | 85.1 |  |
| O=C(COc1cccc([N+](=O)[O-])c1)NO | 94.7 |  |
| Cc1cccc(OCCC(=O)NO)c1 | 3.38 |  |
| O=C(CCOc1ccc(Cl)cc1)NO | 0.44 | Ki [2]: 0.054 µM; Ratio IC50 [3]: 14 to 24; Ki [4]: 0.043 µM; inhibition [5]: Dose-dependent effect; IC50 [6]: 8.2 µM |
| O=C(COc1ccc(Cl)cc1)NO | 1.26 |  |
| O=C(CCOc1cc(Cl)ccc1Cl)NO | 13.1 |  |
| O=C(COc1ccccc1[N+](=O)[O-])NO | 144 |  |
| O=C(COc1ccc(F)cc1)NO | 18.9 |  |
| O=C(CCOc1ccccc1)NO | 4.18 |  |
| COc1ccc(OCCC(=O)NO)cc1 | 8.35 |  |
| O=C(COc1c(Cl)cccc1Cl)NO | 353 |  |
| O=C(CCOc1ccc(Cl)c(Cl)c1)NO | 0.061 | Ratio IC50 [7]: > 120; Ratio IC50 [3]: 14 to 24; Ratio IC50 [8]: > 450; inhibition [5]: Dose-dependent effect; IC50 [6]: 0.89 µM |
| Cc1ccccc1OCCC(=O)NO | 6.74 |  |
| O=C(CCOc1ccc(F)cc1)NO | 1.13 |  |
| O=C(COc1cccc(Cl)c1)NO | 10.4 |  |
| O=C(COc1ccc(Br)cc1)NO | 5.35 |  |
| O=C(COc1ccc(Cl)cc1Cl)NO | 0.83 | Ratio IC50 [3]: 14 to 24; inhibition [5]: Dose-dependent effect; IC50 [6]: 21.4 µM |
| Cc1ccccc1OCC(=O)NO | 154 |  |
| Cc1ccc(OCC(=O)NO)cc1 | 57.1 |  |

| Structure (SMILES) | IC50 [1] [µM] | also measured |
| --- | --- | --- |
| O=C(COc1cccc(F)c1)NO | 27 |  |
| O=C(CCOc1cccc(F)c1)NO | 2.05 |  |
| Cc1cc(C)cc(OCCC(=O)NO)c1 | 10.4 |  |
| O=C(COc1ccc(Cl)c(Cl)c1)NO | 0.52 | Ratio IC50 [3]: 14 to 24; inhibition [5]: Dose-dependent effect; IC50 [6]: 12.8 µM |
| O=C(CCOc1ccc(Br)cc1)NO | 0.86 | Ratio IC50 [3]: 14 to 24; inhibition [5]: Dose-dependent effect; IC50 [6]: 16.3 µM |
| O=C(COc1ccccc1)NO | 131 |  |
| O=C(COc1cc(Cl)cc(Cl)c1)NO | 3.22 |  |
| O=C(COc1ccc([N+](=O)[O-])cc1)NO | 62.1 |  |
| O=C(COc1ccccc1Cl)NO | 78.5 |  |
| O=C(COc1ccccc1F)NO | 121 |  |
| O=C(CCOc1cccc(Cl)c1)NO | 1.23 |  |
| Cc1ccc(OCCC(=O)NO)cc1 | 1.38 |  |
| O=C(COc1cc(F)cc(F)c1)NO | 205 |  |
| O=C(COc1cc(Cl)ccc1Cl)NO | 9.02 |  |
| O=C(COc1cccc(Cl)c1Cl)NO | 179 |  |
| O=C(CCOc1cc(F)cc(F)c1)NO | 5.09 |  |
| Cc1cc(C)cc(OCC(=O)NO)c1 | 41.9 |  |
| COc1ccc(OCC(=O)NO)cc1 | 49.5 |  |
